The results in this text go back to ChEMBL document CHEMBL1145978, “New N-n-propyl-substituted 3-aryl- and 3-cyclohexylpiperidines as partial agonists at the D4 dopamine receptor” (J Med Chem, 2003).

Assay [1] deals with T1, D(2) dopamine receptor (Bos taurus, UniProt P20288). Nature of the assay: Affinity for Dopamine receptor D2 using [3H]-YM-09151-2 was carried out on bovine striatal membrane preparations. Also on record: species or system Striatum. The method, boiled down:
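Competition binding on bovine striatal membranes: homogenised in Tris 50, EDTA 1, CaCl2 1.5, MgCl2 4, KCl 5, NaCl 120 mM, pH 7.4; centrifuged 48 000 g, 20 min, 4 °C, washed, used at ~1.25 mg wet tissue/mL. 0.1 nM [3H]-YM-09-151-2 (Kd 0.4 nM), 60 min at 30 °C, duplicates; nonspecific with 2 mM DA; vacuum filtration; Ki from IC50.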

Assay [2] deals with T1, D(2) dopamine receptor. Kind of assay: Affinity for Dopamine receptor D2 using [3H]YM-09151-2 was carried out on bovine retinal membrane preparations (low-affinity). Further details: species or system Retina. The method, boiled down:
(§1)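 Retinal membranes were prepared in Tris/EDTA/Ca/Mg/K/NaCl saline, pH 7.4, at about 4 mg wet tissue/mL. They were incubated with 0.1 nM [3H]-YM-09-151-2 at 30 °C for 60 min, in duplicate, with 2 mM DA defining nonspecific binding, followed by rapid filtration. Displacement curves were fitted to a two-site model, giving high- and low-affinity Ki from IC50 using Kd 0.4 nM.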

For a further assay, the target named is D(1A) dopamine receptor (Bos taurus, UniProt Q95136). Nature of the assay: Affinity for Dopamine receptor D1 using [3H]SCH-23390 was carried out on bovine retinal membrane preparations. Further details: species or system Retina. The method, boiled down: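 Bovine retinal membranes were homogenized in Tris 50 mM, EDTA 1, CaCl2 1.5, MgCl2 4, KCl 5, NaCl 120 mM, pH 7.4, and used at about 4 mg wet tissue/mL. They were incubated with 0.5 nM [3H]-SCH23390 for 20 min at 30 °C, in duplicate. Nonspecific binding was set with 2 mM DA, and bound ligand was separated by vacuum filtration. Ki was derived from IC50 using Kd 2 nM.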
D(1A) dopamine receptor, sequence (Q95136 whole entry): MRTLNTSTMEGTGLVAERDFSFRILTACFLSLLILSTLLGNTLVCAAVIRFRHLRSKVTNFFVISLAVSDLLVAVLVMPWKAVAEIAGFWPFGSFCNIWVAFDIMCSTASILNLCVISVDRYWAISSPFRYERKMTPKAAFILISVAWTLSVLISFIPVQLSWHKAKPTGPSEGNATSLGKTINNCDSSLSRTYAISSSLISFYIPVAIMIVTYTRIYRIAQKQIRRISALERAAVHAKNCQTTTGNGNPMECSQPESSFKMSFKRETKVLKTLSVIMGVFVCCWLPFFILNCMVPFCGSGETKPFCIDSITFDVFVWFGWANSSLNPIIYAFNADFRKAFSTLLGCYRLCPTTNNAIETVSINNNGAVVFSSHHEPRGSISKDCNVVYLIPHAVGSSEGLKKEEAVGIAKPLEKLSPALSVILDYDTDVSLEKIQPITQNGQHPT

The target of assay [3] is T1, D(2) dopamine receptor. Kind of assay: Affinity for Dopamine receptor D2 using [3H]YM-09151-2 was carried out on bovine retinal membrane preparations (high-affinity). Further details: species or system Retina. The method, boiled down: as §1

SMILES strings stand for the structures. pKi: −log10 of the molar value.

T1 sequence (P20288 whole entry): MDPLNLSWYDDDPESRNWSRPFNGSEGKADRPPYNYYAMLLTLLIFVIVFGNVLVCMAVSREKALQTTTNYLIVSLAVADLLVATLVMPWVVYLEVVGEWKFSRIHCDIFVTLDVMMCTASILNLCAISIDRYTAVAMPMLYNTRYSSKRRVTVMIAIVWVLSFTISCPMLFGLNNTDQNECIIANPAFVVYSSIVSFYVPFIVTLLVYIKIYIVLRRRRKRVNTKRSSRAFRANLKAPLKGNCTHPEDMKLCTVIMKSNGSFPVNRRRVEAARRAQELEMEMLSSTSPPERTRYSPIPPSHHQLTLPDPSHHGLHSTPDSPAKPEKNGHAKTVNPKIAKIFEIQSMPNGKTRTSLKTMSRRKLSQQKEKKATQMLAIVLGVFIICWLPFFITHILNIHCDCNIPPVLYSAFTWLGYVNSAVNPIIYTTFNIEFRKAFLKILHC

For `CCCN1CCCC(C2CCCCC2C)C1` (centres undefined), the pKi on D(2) dopamine receptor [1] was 6.38; at D(2) dopamine receptor [2], 4.36; at D(1A) dopamine receptor, less than 5.00; on D(2) dopamine receptor [3] it was 7.59.
With `CCCN1CCCC(C2CCCCC2)C1` (centres undefined), the pKi was 4.84 on D(2) dopamine receptor [1], 4.60 on D(2) dopamine receptor [2], less than 5.00 at D(1A) dopamine receptor and 8.40 on D(2) dopamine receptor [3].
For `CCCN1CCCC(c2ccc(C)cc2)C1` (centres undefined), in that order: 4.86, 4.45, less than 5.00 and 7.36.
In the case of `CCCN1CCCC(c2cccc(C)c2)C1` (centres undefined), the pKi on D(2) dopamine receptor [2] was 4.80; at D(1A) dopamine receptor it was less than 5.00; on D(2) dopamine receptor [3], 7.38.
With `CCCN1CCCC(c2ccccc2)C1` (centres undefined), the pKi was 4.97 at D(2) dopamine receptor [1], 4.36 on D(2) dopamine receptor [2], less than 5.00 on D(1A) dopamine receptor and 7.41 on D(2) dopamine receptor [3].
As for `CCCN1CCCC(C2CCC(C)CC2)C1` (centres undefined), the pKi at D(2) dopamine receptor [1] was 4.70; at D(2) dopamine receptor [2], 4.19; on D(1A) dopamine receptor, less than 5.00; at D(2) dopamine receptor [3], 8.40.
For `CCCN1CCCC(C2CCCC(C)C2)C1` (centres undefined), in that order: 5.00, 4.57, less than 5.00 and 8.30.
For `CCCN1CCCC(c2ccccc2C)C1` (centres undefined), in that order: 5.82, 4.57, less than 5.00 and 6.35.
Turning to `CCCN1CCCC(c2ccc(C)c(C)c2)C1` (centres undefined), the pKi at D(2) dopamine receptor [1] was 5.09; on D(2) dopamine receptor [2], 5.12; on D(1A) dopamine receptor, less than 5.00; at D(2) dopamine receptor [3], 7.57.
For `Cc1cccc(C(=O)NCN2CCN(c3ccccc3C#N)CC2)c1` [PD-168,077], in that order: 4.74, 5.20, less than 5.00 and 7.60.

Usually pKi stands for the negative decadic logarithm of the Ki, by convention in mol/L. Read a high pKi as a low Ki.
